Source: ChEMBL document CHEMBL1142598, “Phytochemistry and antifungal properties of the newly discovered tree Pleodendron costaricense” (2006)
≈ marks a conversion by molar mass, not a printed value.

How the values were obtained:
Exophiala dermatitidis = assay: Antifungal activity against yeast-like Wangiella dermatitidis after 48 hrs by NCCLS M27A method
Scedosporium boydii = assay: Antifungal activity against Pseudallescheria boydii after 48 hrs by NCCLS M27A method; assay type: functional
Method in brief: (§1)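 Filamentous fungi grown on Sabouraud dextrose (SD) agar at 30 °C. Hyphae-containing agar block blended in SD broth, then diluted 1:5000 in SD broth. Broth microdilution in SD broth from 20 mg/mL stocks in 95% EtOH, with 4-fold serial dilution and a no-compound negative column. Incubated 30 °C, 48 h. MIC is the lowest concentration giving ≥80% growth reduction.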

Candida albicans [1] = assay: Antifungal activity against azole-resistant Candida albicans D10 after 48 hrs by NCCLS M27A method; assay type: functional
Method in brief: (§2)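 Yeast-like strain grown on SD agar at 30 °C. One colony cultured overnight in SD broth at 30 °C to OD600 0.6–0.9, then diluted 1:5000 in SD broth. Broth microdilution from 20 mg/mL stocks in 95% EtOH, with 4-fold serial dilution and a no-compound negative column. Incubated 30 °C, 48 h. MIC is the lowest concentration giving ≥80% growth reduction.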

Candida albicans [2] = assay: Antifungal activity against wild type Candida albicans Al-1 after 48 hrs by NCCLS M27A method; assay type: functional
Method in brief: as §2

Saccharomyces cerevisiae = assay: Antifungal activity against Saccharomyces cerevisiae after 48 hrs by NCCLS M27A method; assay type: functional
Method in brief: as §2

Scheffersomyces shehatae = assay: Antifungal activity against Candida shehatae after 48 hrs by NCCLS M27A method; assay type: functional
Method in brief: as §2

Candida albicans [3] = assay: Antifungal activity against azole-resistant Candida albicans CN1A after 48 hrs by NCCLS M27A method; assay type: functional
Method in brief: as §2

Cryptococcus neoformans = assay: Antifungal activity against Cryptococcus neoformans after 48 hrs by NCCLS M27A method; assay type: functional
Method in brief: as §2

Candida albicans [4] = assay: Potentiation of drimane-type sesquiterpene-induced antifungal activity against wild type Candida albicans Al-1 assessed as fractional inhibition concentration index; assay type: functional
Method in brief: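 Broth microdilution in Sabouraud dextrose broth against C. albicans Al-1 (wild type), incubated at 30 °C for 48 h. Each sesquiterpene was tested alone, dillapiol alone, and the two combined at 1:5. A one-row 2-fold serial dilution started at 1000 µg/mL. MIC was the lowest concentration giving ≥80% growth reduction. FICI = FIC of dillapiol + FIC of compound, where FIC = MIC in combination / MIC alone.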

Alternaria alternata = assay: Antifungal activity against Alternaria alternata after 48 hrs by NCCLS M27A method; assay type: functional
Method in brief: as §1

Candida albicans [5] = assay: Antifungal activity against wild type Candida albicans Al-1 in presence of dillapiol; assay type: functional
Method in brief: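 Synergy run by a similar broth-microdilution MIC method in C. albicans Al-1. One-row 2-fold serial dilution starting at 1000 µg/mL, testing compound alone, dillapiol alone, and compound plus dillapiol (1:5). FIC is the MIC in combination divided by the MIC alone. FICI is the dillapiol FIC plus the compound FIC.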

Compound	MIC (Exophiala dermatitidis) [µg/mL]	MIC (Scedosporium boydii) [µg/mL]	MIC (Candida albicans [1]) [µg/mL]	MIC (Candida albicans [2]) [µg/mL]	MIC (Saccharomyces cerevisiae) [µg/mL]	MIC (Scheffersomyces shehatae) [µg/mL]	MIC (Candida albicans [3]) [µg/mL]	MIC (Cryptococcus neoformans) [µg/mL]	fractional inhibitory concentration index (FICI) (Candida albicans [4])	MIC (Alternaria alternata) [µg/mL]	MIC (Candida albicans [5]) [µg/mL]
COc1ccc2cc3[n+](cc2c1OC)CCc1cc2c(cc1-3)OCO2.[Cl-] [BERBERINE CHLORIDE]	31.3	62.5	31.3	31.3	78.1	7.8	15.6	31.3	0.5	125	15.6
CC(=O)O[C@@H]1C=C(C=O)[C@](O)(C=O)[C@@]2(C)CCCC(C)(C)[C@H]12 [CINNAMODIAL]	15.6 (≈ 50.6 µM)	125 (≈ 405 µM)	15.6 (≈ 50.6 µM)	62.5 (≈ 203 µM)	31.3 (≈ 102 µM)	31.3 (≈ 102 µM)	62.5 (≈ 203 µM)	31.3 (≈ 102 µM)	0.3	3.9 (≈ 12.6 µM)	15.6
CC(=O)O[C@@H]1C=C2C(=O)OC[C@]2(O)[C@@]2(C)CCCC(C)(C)[C@H]12 [CINNAMOSMOLIDE]	313 (≈ 1020 µM)	78.1 (≈ 253 µM)	156 (≈ 506 µM)	1250 (≈ 4050 µM)	1250 (≈ 4050 µM)	625 (≈ 2030 µM)	23.4 (≈ 75.9 µM)	625 (≈ 2030 µM)	–	–	–
C=CCc1cc2c(c(OC)c1OC)OCO2 [DILLAPIOLE]	–	–	–	500 (≈ 2250 µM)	–	–	–	–	–	–	–
CC(=O)N1CCN(c2ccc(OCC3COC(Cn4ccnc4)(c4ccc(Cl)cc4Cl)O3)cc2)CC1 (centres undefined) [KETOCONAZOLE]	31.3 (≈ 58.9 µM)	93.8 (≈ 177 µM)	93.8 (≈ 177 µM)	0.4 (≈ 0.753 µM)	1.2 (≈ 2.26 µM)	–	93.8 (≈ 177 µM)	0.04 (≈ 0.0753 µM)	–	–	–
CC1(C)CCC[C@@]2(C)[C@H]1[C@@H](O)C=C(C=O)[C@]2(O)C=O [MUKAADIAL]	–	–	–	1000 (≈ 3750 µM)	–	–	–	–	0.8	–	250
CC(=O)O[C@H]1C=C(C=O)[C@](O)(C=O)[C@@]2(C)[C@H](OC(C)=O)CCC(C)(C)[C@H]12 [PARRITADIAL]	–	–	–	1000 (≈ 2730 µM)	–	–	–	–	1.5	–	250
